How the values were obtained:
Rat [1] = test: concentration in plasma after dosing; settings: dosed: 2-Hydroxy-4-methoxybenzophenone, 100 mg/kg, oral, Male, F344
Mouse [2] = test: concentration in plasma after dosing; settings: 0.25 h; dosed: 2-Hydroxy-4-methoxybenzophenone; 50 mg/kg; iv; Female; B6C3F1
Mouse [3] = test: concentration in plasma after dosing; settings: 3 h; dosed: 2-Hydroxy-4-methoxybenzophenone; 250 mg/kg; oral; Female; B6C3F1
Mouse [4] = test: concentration in plasma after dosing; settings: 2 h; dosed: 2-Hydroxy-4-methoxybenzophenone; 50 mg/kg; iv; Male; B6C3F1
Mouse [5] = test: concentration in plasma after dosing; settings: 3 h; dosed: 2-Hydroxy-4-methoxybenzophenone; 250 mg/kg; oral; Female; B6C3F1; remark: listed apart in the source
Rat [6] = test: concentration in plasma after dosing; settings: 6 h; dosed: Primidone; 30 mg/kg; oral; Female; F344
Rat [7] = test: concentration in plasma after dosing; settings: 6 h; dosed: Primidone; 80 mg/kg; oral; Female; F344
Rat [8] = test: concentration in plasma after dosing; settings: dosed: 2,4-Dichlorophenoxyacetic acid, 7.0 mg/kg, oral, Male, Sprague-Dawley
Rat [9] = test: concentration in plasma after dosing; settings: 6 h; dosed: alpha-Thujone; 25 mg/kg; oral; Male; Harlan Sprague Dawley
Rat [10] = test: concentration in brain after dosing; settings: 6 h; dosed: alpha-Thujone; 25 mg/kg; oral; Male; Harlan Sprague Dawley
Rat [11] = test: concentration in brain after dosing; settings: 5 min; dosed: alpha-Thujone; 25 mg/kg; oral; Male; Harlan Sprague Dawley
Rat [12] = test: concentration in brain after dosing; settings: 2 h; dosed: 76231-76-0; 3.0 mg/kg; iv; Female; F344
Rat [13] = test: concentration in kidney after dosing; settings: 6 h; dosed: Perfluorohexane-1-sulphonic acid – potassium salt; 16 mg/kg; oral; Female; Harlan Sprague Dawley
Rat [14] = test: concentration in brain after dosing; settings: 48 h; dosed: Perfluorohexane-1-sulphonic acid – potassium salt; 16 mg/kg; oral; Female; Harlan Sprague Dawley
Rat [15] = test: concentration in kidney after dosing; settings: 24 h; dosed: Perfluorohexane-1-sulphonic acid – potassium salt; 16 mg/kg; oral; Female; Harlan Sprague Dawley
Rat [16] = test: concentration in kidney after dosing; settings: 3 h; dosed: Perfluorohexane-1-sulphonic acid – potassium salt; 16 mg/kg; oral; Female; F344
human = test: amount in urine after dosing (umol)
Procedure, shortened: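 A PubMed search, classifier screening and manual review identified published in vivo toxicokinetic studies, which together with two structured collections supplied concentration-versus-time and amount-versus-time points. Points were mostly digitised from plot screenshots with WebPlotDigitizer, otherwise copied from tables. Dose, route, subject details and medium were hand-curated from each paper, and sampling and analytical methods are those of the sources, often unreported.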

Rat [17] = test: concentration in plasma after dosing; settings: 20 min; dosed: Pyridine; 10 mg/kg; iv; Male; F344
Rat [18] = test: concentration in plasma after dosing; settings: dosed: Methyleugenol, 37 mg/kg, iv, Male, F344
Rat [19] = test: concentration in plasma after dosing; settings: dosed: Methyleugenol, 37 mg/kg, oral, Male, F344/N
Rat [20] = test: concentration in plasma after dosing; settings: 20 min; dosed: Methyleugenol; 37 mg/kg; oral; Female; F344/N
Rat [21] = test: concentration in plasma after dosing; settings: dosed: Methyleugenol, 37 mg/kg, iv, Female, F344

O=C(c1ccccc1)c1ccc(O)cc1O [2,4-Dihydroxybenzophenone]
Rat [1]
Settings | concentration in plasma [ng/mL]
0.5 h | 142
5 h | 65.6

Settings | concentration in plasma [ng/mL]
Mouse [2] | 903
Mouse [3] | 162
Mouse [4] | 266
Mouse [5] | 133

CCC1(c2ccccc2)C(=O)NCNC1=O [Primidone]
Settings | concentration in plasma [ng/mL]
Rat [6] | 12100
Rat [7] | 43900

O=C(O)COc1ccc(Cl)cc1Cl [2,4-Dichlorophenoxyacetic acid]
Rat [8]
Settings | concentration in plasma [ng/mL]
0.25 h | 9530
0.5 h | 10100
2 h | 13900
2.5 min | 4360
3 h | 2020
4 h | 2030
5 h | 3730
6 h | 776
10 min | 8480

CC(C)[C@]12CC(=O)[C@H](C)[C@H]1C2 [alpha-Thujone]
Settings | concentration in brain [ng/g] | concentration in plasma [ng/mL]
Rat [9] | – | 68.6
Rat [10] | 117 | –
Rat [11] | 589 | –
Rat [12] | 19.3 | –

O=S(=O)([O-])C(F)(F)C(F)(F)C(F)(F)C(F)(F)C(F)(F)C(F)(F)F.[K+] [Perfluorohexane-1-sulphonic acid – potassium salt]
Settings | concentration in brain [ng/g] | concentration in kidney [ng/g]
Rat [13] | – | 36500
Rat [14] | 496 | –
Rat [15] | – | 24300
Rat [16] | – | 18100

CC(C)(O)CO [2-methyl-1,2-propanediol]
amount in urine, human, inhalation, duration: 4 hr
Settings | dosed: ethyl tert-butyl ether | dosed: methyl tert-butyl ether
0 h, 4.5 ppm | 0.545 | 1.1
0.1089 h, 38.7 ppm | – | 7.53
0.1579 h, 40.6 ppm | 3.98 | –
5.975 h, 4.5 ppm | 2.4 | –
6 h, 40.6 ppm | 14.9 | –
6.195 h, 38.7 ppm | – | 37
6.261 h, 4.5 ppm | – | 3.42
11.95 h, 38.7 ppm | – | 45.2
12 h, 40.6 ppm | 24.1 | –
12.1 h, 4.5 ppm | – | 4.96
12.15 h, 4.5 ppm | 2.89 | –
18 h, 40.6 ppm | 19.9 | –
18.07 h, 4.5 ppm | 3.11 | –
18.16 h, 4.5 ppm | – | 2.54
18.22 h, 38.7 ppm | – | 35.6
23.96 h, 38.7 ppm | – | 26
24 h, 4.5 ppm | – | 3.2
24 h, 40.6 ppm | 12.5 | –
24.03 h, 4.5 ppm | 2.35 | –
29.89 h, 40.6 ppm | 7.97 | –
30.14 h, 38.7 ppm | – | 28.1
30.16 h, 4.5 ppm | – | 2.54
30.2 h, 4.5 ppm | 1.53 | –
35.98 h, 38.7 ppm | – | 17.1
36 h, 4.5 ppm | – | 1.32
36.11 h, 40.6 ppm | 7.37 | –
36.16 h, 4.5 ppm | 1.04 | –
42.11 h, 40.6 ppm | 4.98 | –
42.12 h, 4.5 ppm | 0.655 | –
42.15 h, 38.7 ppm | – | 8.9
42.16 h, 4.5 ppm | – | 0.662
48 h, 38.7 ppm | – | 5.48
48.11 h, 40.6 ppm | 3.19 | –
48.3 h, 4.5 ppm | 0.6 | –
54.05 h, 40.6 ppm | 2.39 | –
54.07 h, 38.7 ppm | – | 4.79
60.03 h, 38.7 ppm | – | 3.42
60.16 h, 40.6 ppm | 2.19 | –
66.09 h, 38.7 ppm | – | 3.42
66.11 h, 40.6 ppm | 1.59 | –
71.95 h, 38.7 ppm | – | 1.37
72.05 h, 40.6 ppm | 1.59 | –

amount in urine, human, dosed: methyl tert-butyl ether, oral
Settings | 5 mg | 15 mg
0 h | 0.0411 | –
5.848 h | – | 2.13
6.268 h | 0.795 | –
12.12 h | 1.23 | 3.38
17.99 h | – | 2.7
18.39 h | 1.15 | –
24.17 h | – | 1.82
24.44 h | 0.658 | –
30.03 h | – | 1.82
30.29 h | 0.616 | –
36.11 h | – | 1.02
36.35 h | 0.384 | –
41.98 h | – | 0.46
42.2 h | 0.233 | –
48.05 h | – | 0.462
48.26 h | 0.123 | –
53.91 h | – | 0.224
54.42 h | 0.123 | –
59.78 h | – | 0.146
60.27 h | 0.0411 | –
65.95 h | – | 0.0276

c1ccncc1 [Pyridine]
Settings | concentration in plasma [ng/mL]
Rat [17] | 4020

C=CCc1ccc(OC)c(OC)c1 [Methyleugenol]
Settings | concentration in plasma [ng/mL]
Rat [18], 3 h | 263
Rat [18], 5 min | 29200
Rat [19], 1.5 h | 23.6
Rat [19], 6 h | 8
Rat [21], 0.5 h | 1520
Rat [21], 0.75 h | 768

Settings | concentration in plasma [ng/mL]
Rat [20] | 374

Reference: EPA's CvTdb concentration-time database
